Assay: Toxicity liver stage against HepG2, at 10uM
Type: cell-based
Design: test concentration 10 uM, cell line HepG2-A16-CD81EGFP
Conditions: human, HepG2-A16-CD81EGFP cells; read-out: INHIBITION
In short: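 Uninfected HepG2-A16-CD81EGFP cells, 3 × 10^3 per well, 1536-well, plated on prespotted compound at 10 μM final, parasite-free screening media added to match infected plates; puromycin 10 μM positive, DMSO 0.5% negative; run in parallel with 48 h PbLuc assay at 37 °C, 5% CO2; viability by CellTiter-Glo luminescence, normalized to controls.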

Row | SMILES | cytotoxicity at 10 µM [%]
1 | Clc1ccc(CN2CCOC[C@H](Oc3cccnc3)C2)cc1 | 6.12
2 | OCCc1cc(CC2(NCc3ccc(C(F)(F)F)cc3)COC2)no1 | -4.41
3 | O=C1N(Cc2ccccn2)C[C@H]2CN(C3CCOCC3)CCN12 | 7.94
4 | COCCN1C[C@H]2CN(C(=O)c3ccc4c(c3)OCO4)CCN2C1=O | 13.7
5 | Cc1[nH]c2nc(CNc3cccc(Cl)c3)nn2c(=O)c1C | 0.0924
6 | CC(C)OCCCNC(=O)C1CC(=O)N(c2n[nH]c3cccc(F)c23)C1 (stereo unspecified) | -4.73
7 | Cc1ncn(CCNC(=O)Nc2ccccc2)c(=O)c1C | -4.39
8 | O=C(COc1ccc(-n2cccn2)nn1)NC1CCCCC1 | -1.03
9 | COC(=O)N1CCC(CNS(=O)(=O)c2cnn(C)c2)CC1 | -9.03
10 | COCCNC(=O)c1ccc2ccc(N3CCN(CC4CC4)CC3)n2c1 | 6.59
11 | CN(C)CC(=O)N1CCC2(CC1)CN(Cc1cccnc1)C(=O)CO2 | -8.99
12 | CC(=O)N1CCO[C@@H]2CN(S(=O)(=O)c3ccccc3F)C[C@@H]2C1 | 12.6
13 | COCC1c2nnn(C)c2CCN1C(=O)Cc1ccc2c(c1)OCO2 (stereo unspecified) | 9.46
14 | O=C1CC(c2ccc(C(=O)O)cc2)c2ncn(-c3ccc(F)cc3)c2N1 (stereo unspecified) | -3.67
15 | CC(C)NC(=O)c1ccc2c(c1)nc1n2CCN(Cc2ccco2)C1 | 8.16
16 | CC(=O)N1CCN(C(=O)c2sc(-c3ccccc3F)nc2C)CC1 | -3.3
17 | O=C(Cn1cc(-c2ccccc2)ncc1=O)NC1CCCCC1 | -8.03
18 | CC(=O)c1c(O)n(C)c2ccc(C)cc12 | 8.58
19 | CC(C)[C@H](NC(=O)NC1CCS(=O)(=O)C1)C(=O)NCc1cccnc1 (stereo partly specified) | 5.47
20 | O=C(Cn1ccc2c(Cl)cccc21)N[C@@H](C(=O)O)c1ccccc1 | 2.19
21 | CCc1ccc(NC(=O)Nc2c(O)oc3ccccc3c2=O)cc1 | 5.95
22 | Cc1ccc(C(=O)Nc2c(C(=O)N(C)C)nn(C)c2C)cc1 | 5.59
23 | CCCc1nc(NCCCO)c2c(n1)c(C)nn2CC | 2.55

Row | SMILES | cytotoxicity at 10 µM [%]
24 | CN(C)C(=O)c1cn[nH]c1C1CCCN1Cc1cncn1C (stereo unspecified) | -1.89
25 | CC(C)c1cc(C(=O)N[C@@H]2CC[C@@H](Oc3ccccc3)[C@@H]2O)on1 | 2.27
26 | Cc1c(S(=O)(=O)N2CCCCC2c2nnc(-c3cccs3)o2)cnn1C (stereo unspecified) | 3.22
27 | CN(C)S(=O)(=O)N1CCC(c2c(C(N)=O)sc3ccccc23)C1 (stereo unspecified) | 4.83
28 | CNc1nccnc1C1CN(C(=O)c2c[nH]cn2)CCO1 (stereo unspecified) | 3.4
29 | O[C@@H]1CN(Cc2cnccn2)C[C@H]1Oc1ccccc1 | -29.5
30 | Cc1ccnc(C2CCN(S(=O)(=O)c3cn(C)cn3)CC2)n1 | 3.24
31 | CCc1ccccc1Nc1noc2c1CN(C(=O)CNC(C)=O)CC2 | -20.1
32 | Cc1nc(C2CCCN2C(=O)Cc2ccc(F)cc2)nc(O)c1C (stereo unspecified) | -30.4
33 | CC(C)CC(=O)Nc1ccccc1Oc1ccsc1C(=O)O | 6.2
34 | O=C(NCCNC(=O)C1CC1)c1sccc1Br | 1.66
35 | COc1ccccc1CN1CCCC(n2cccn2)C1 (stereo unspecified) | 2
36 | CC(C)CN(CC(O)c1ccccc1)C(=O)Nc1nccs1 (stereo unspecified) | -1.96
37 | CCN(CCCNC(=O)Nc1ccccc1C(C)C)S(C)(=O)=O | -0.132
38 | COc1ccccc1CNC(=O)N1CCCC(CO)C1 (stereo unspecified) | 0.91
39 | CC(NC(=O)NCC(C)(C)O)c1ccc(-c2cncnc2)cc1 (stereo unspecified) | 6.27
40 | O=C(CN1C=Nc2ccccc2S1(=O)=O)NC1CCCCC1 | 4.75
41 | CC(C)C(C(=O)NCC1CC1)n1cnc2cc(F)c(F)cc21 (stereo unspecified) | 3.26
42 | Cc1occc1C(=O)NCC(=O)NCCOc1cccc(Cl)c1 | 0.0264
43 | COc1ccc(CNC(=O)CNc2cc3c(cc2Cl)OCCO3)cc1 | -0.238
44 | CNC(=O)NC(=O)CCN1CCCC1c1nc(C2CCCCC2)co1 (stereo unspecified) | 5.44
45 | O=C(c1csc(-c2cccs2)n1)N1CCN2CCCCC2C1 (stereo unspecified) | -3.04
46 | Cc1ccc2cc(C(=O)N3CCN(S(C)(=O)=O)CC3)[nH]c2c1 | -58.1

Row | SMILES | cytotoxicity at 10 µM [%]
47 | CCN1CCN(C(=O)c2c[nH]c(C(C)C)n2)c2ccccc21 | 11.2
48 | Cc1nc2n(n1)CCN(S(=O)(=O)c1ccc(Cl)cc1)C2 | 5.76
49 | CN(Cc1nc2ccccc2c(=O)[nH]1)C1CC(=O)N(C2CC2)C1=O (stereo unspecified) | 4.09
50 | Cc1ccc(F)c(S(=O)(=O)NCc2cccc(N3CCOC3=O)c2)c1 | 9.62
51 | CN(Cc1ccco1)C(=O)CN1CCc2ccccc2C1 | -2.19
52 | CCOc1cccc(CSC(C)c2nc(C)no2)n1 (stereo unspecified) | -22.6
53 | COc1ccccc1CN(CC1CCCO1)C(=O)c1cc(C)n[nH]1 (stereo unspecified) | -2.28
54 | N#Cc1ccc(SCCC(=O)N(Cc2cccnc2)C2CC2)cc1 | 12.3
55 | CCc1nccn1CC(=O)Nc1cccc(C(=O)OC)c1 | -6.88
56 | N#Cc1c(F)cccc1NCCCOCC1CCOCC1 | -1.25
57 | COc1ncccc1C(=O)N1CCC(CNC(C)=O)CC1 | 3.17
58 | CCc1nnc2n1CCN(Cc1csc(-c3ccsc3)n1)C2 | -17.5
59 | Cc1c(NC(=O)NCC(C)N2CCOCC2)cccc1OC(F)F (stereo unspecified) | -2.88
60 | N#Cc1c(N)nc2c(c1-c1cnc(N3CCCC3)nc1)COCC2 | 10.5
61 | Cn1ccnc1CCC1CCCCN1Cc1nccn1C (stereo unspecified) | 8.13
62 | CCN1CC(CN(C)Cc2nc(-c3cccc(C)c3)oc2C)CC1=O (stereo unspecified) | -9.8
63 | O=C(O)c1cccc(C2CCCN(S(=O)(=O)C3CC3)C2)c1 (stereo unspecified) | 3.24
64 | c1ccc(SCCN2CCN(CCn3cncn3)CC2)cc1 | -2.88
65 | CC1(C)Cc2nc(C(C)(C)C)ncc2C(NC(=O)C2(N)CC2)C1 (stereo unspecified) | -2.49
66 | COc1cccc(CCC2CCCN(C(C)=O)C2)c1 (stereo unspecified) | -15.9
67 | O=C(C1CCCO1)N1CCC(n2cc(-c3ccc(F)cc3)nn2)CC1 (stereo unspecified) | -1.41
68 | Cc1nc(NC(=O)N(C)Cc2ccoc2)nn1C | -6.03
69 | Cc1cnn(CCC(=O)N2CCC3(CCC(=O)N(CC4CC4)C3)CC2)c1 | -2.62

Row | SMILES | cytotoxicity at 10 µM [%]
70 | CN(C)Cc1nnc(C2CCCN(c3nc(C(N)=O)cs3)C2)n1C (stereo unspecified) | 1.05
71 | CCNc1ccc(-c2ccnc3c2ccn3C)nn1 | -18.1
72 | Cc1nccn1C1(C(=O)O)CCN(Cc2ccc3c(c2)OCCO3)CC1 | -1.53
73 | CCn1c(N)nc2cc(C(=O)N(C)Cc3cc(C(C)(C)C)n[nH]3)cnc21 | 4.53
74 | Fc1ccc(NC2CCCN(Cc3ccncc3)C2)cc1 (stereo unspecified) | 3.58
75 | COc1cccc2c1OCC(CNC(=O)CCCN1CCOCC1)C2 (stereo unspecified) | 16.6
76 | COc1ccccc1[C@@H]1CN(Cc2cc(C(C)(C)C)[nH]n2)C[C@H]1C(=O)O | 18.4
77 | COc1ccccc1[C@@H]1CN(C(=O)c2csc(C)n2)C[C@H]1C(=O)O | 4.98
78 | CC(=O)c1cn(CC(=O)NC(C(=O)O)C(C)C)c2ccccc12 (stereo unspecified) | 0.415
79 | Cc1nc(CN2CCCC(NCc3cnn(C)c3)C2)no1 (stereo unspecified) | -2.53
80 | CC(C)Cc1cc(NC(=O)c2cccnc2)n(C)n1 | -7.09
81 | O=C(NCc1ccc(Cl)s1)NCc1nnc2n1CCCCC2 | -2.06
82 | CCc1ncc2c(n1)CN(Cc1nc(-c3cccnc3)no1)CC2 | -1.62
83 | CCn1cc(NC(=O)C2CCN(CC(=O)NC3CCCC3)CC2)cn1 | -6.52
84 | Cc1nc(C)n(CC2CCCN(c3ccc(C#N)cn3)C2)n1 (stereo unspecified) | -9.67
85 | CCc1nc(C)c(C(=O)NCCn2nc3ccccn3c2=O)s1 | -9.42
86 | CN(C)CC1CN(Cc2nc(-c3ccccn3)no2)CCO1 (stereo unspecified) | -5.8
87 | CC(NC(=O)NCCCN1CCCCCC1=O)c1nncn1C (stereo unspecified) | -0.734
88 | O=C(COc1ccc2c(c1)CCC2)NS(=O)(=O)c1cccnc1 | -4.63
89 | CC(C)c1noc(CN2CCN(CCO)CC2)n1 | -5.57
90 | COC(=O)c1ccc(N2CCN(C(=O)c3cc(C)no3)C(C)C2)cc1 (stereo unspecified) | -0.192
91 | CNC(=O)CCS(=O)(=O)Cc1cc(Cl)c2c(c1)OCCCO2 | -6.31
92 | CC(=O)N1CCCN(C(=O)NCCc2ccc(Cl)s2)CC1 | -2.24

Row | SMILES | cytotoxicity at 10 µM [%]
93 | CCCOc1cc(CNC(=O)Nc2cccnc2N2CCCC2)ccn1 | -2.06
94 | c1coc(-c2noc(CN3CC(n4cccn4)C3)n2)c1 | 2.96
95 | CN(C)C(=O)COCc1cncc2c1CCN(Cc1ccccn1)C2 | -2.51
96 | NCC1CCC(c2c(C(=O)NCCO)sc3ccccc23)CC1 (stereo unspecified) | -11
97 | Cc1ccc(N2CCc3c(CN(C)Cc4ccco4)cncc3C2)nn1 | -6.57
98 | CCOCc1cnc2n1CCN(Cc1cccs1)C2C (stereo unspecified) | 11.3
99 | CC(C)c1nn(C)c(N(C)C)c1CNCc1cscn1 | -5.54
100 | Cc1nc(CN2CCC3(CCN(Cc4nccn4C)CC3)C2=O)cs1 | -1.43
101 | Cc1cccc(CN2C(=O)CCC23CCN(c2ccccn2)CC3)n1 | 3.2
102 | Cc1cccc(CN2C[C@@H](NC(=O)C3CC3)[C@H]3OCCC[C@H]32)n1 | 7.8
103 | CC(=O)N1CC[C@@H]2CN(Cc3ccncc3)S(=O)(=O)[C@@H]2CC1 | 5.07
104 | CCOCC1CN(C(=O)c2cnoc2C)Cc2cnn(C)c21 (stereo unspecified) | 0.384
105 | Cc1ccc(CNC(C)c2ccc(N3CCN(C)CC3)c(F)c2)o1 (stereo unspecified) | -2.76
106 | CN(C)C[C@@H]1CCC[C@@H]2CN(c3cccnc3)C[C@@H]21 | -11.9
107 | Cc1nc(CN2C[C@@H](NC(=O)C3CCC3)[C@H]3COC[C@H]32)cs1 | 7.58
108 | COCC1CC2(CCN(Cc3cccc(C#N)c3)CC2)CN1C(C)C (stereo unspecified) | 0.866
109 | CC(C)N1C(=O)C2(CCN(C)CC2)c2cc(F)ccc21 | -110
110 | CN1CC(=O)N(c2ccccc2)CC12CCN(CC1CCOCC1)C2 (stereo unspecified) | 4.22
111 | CCn1cc(-n2cc3nc(N4CCC(O)CC4)[nH]cc-3c2=O)cn1 | 5.01

From ChEMBL document CHEMBL4513216, “Probing the Open Global Health Chemical Diversity Library for Multistage-Active Starting Points for Next-Generation Antimalarials” (ACS Infect Dis, 2020)
